The source of these data is ChEMBL document CHEMBL1828621, “Single step synthesis of new fused pyrimidine derivatives and their evaluation as potent Aurora-A kinase inhibitors” (Eur J Med Chem, 2011).

Assay [1] has as its system HCT-116. Description: Cytotoxicity against human HCT116 cells after 48 hrs by sulforhodamine B method. Conditions: HCT-116, 48 h; call rule not given here. The class given is functional, cell-based. The method, boiled down: (§1)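 HCT116 colon tumour cells grown in RPMI 1640 with 5% FBS and 2 mM L-glutamine. Seeded at 10,000 cells/well and held 24 h at 37 °C, 5% CO₂ before dosing. Drugs kept as DMSO stocks at 400-fold the top final concentration, diluted in medium with gentamicin, tested at four concentrations for 48 h. Fixed with cold TCA (final 10%) for 60 min at 4 °C, stained with 0.4% SRB, bound dye dissolved in Tris-EDTA, read on an ELISA reader. Extra plates fixed at dosing served as baseline.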

Assay [2] concerns HCT-116. Put plainly: Cytotoxicity against human HCT116 cells assessed as cell survival at 5 ug/ml after 48 hrs by sulforhodamine B method relative to control. The assay is classed as functional. The method, boiled down: as §1
Assay [3] deals with HCT-116. Description: Cytotoxicity against human HCT116 cells assessed as cell survival at 2.5 ug/ml after 48 hrs by sulforhodamine B method relative to control. The class given is functional. The method in brief:
as §1
(In general: In SRB staining, fixed cells bind dye roughly in proportion to their protein.)

In assay [4] the test system is HCT-116. Put plainly: Cytotoxicity against human HCT116 cells assessed as cell survival at 1 ug/ml after 48 hrs by sulforhodamine B method relative to control. The class given is functional. The method, boiled down: as §1
The target of assay [5] is T1, Aurora kinase A (Homo sapiens, UniProt O14965).
T1 sequence (O14965 whole entry): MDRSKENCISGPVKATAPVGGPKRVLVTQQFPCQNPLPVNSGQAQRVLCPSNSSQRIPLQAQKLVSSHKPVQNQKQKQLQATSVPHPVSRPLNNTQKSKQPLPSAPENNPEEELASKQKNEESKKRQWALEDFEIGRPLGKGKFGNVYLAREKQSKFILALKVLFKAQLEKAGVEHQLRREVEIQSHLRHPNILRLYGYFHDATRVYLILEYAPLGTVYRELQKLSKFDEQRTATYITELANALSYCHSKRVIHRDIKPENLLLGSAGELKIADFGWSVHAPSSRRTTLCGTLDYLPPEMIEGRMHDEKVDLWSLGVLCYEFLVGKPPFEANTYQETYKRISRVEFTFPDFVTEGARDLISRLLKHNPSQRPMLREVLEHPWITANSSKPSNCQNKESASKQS
Description: Inhibition of GST-tagged Aurora A kinase expressed in insect cells assessed as inhibition of [33P]gamma-ATP incorporation in substrate after 60 mins by scintillation counting. The method in brief: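 Reaction: biotinylated CHOCKtide substrate with ATP/[γ-33P]ATP mix, 60 min at room temperature, in 50 mM HEPES pH 7.5, 10 mM MgCl₂, 1 mM DTT, NaVO₃ and 0.2 mg/mL BSA. Stopped with EDTA/ATP plus streptavidin SPA beads; beads floated on 5 M CsCl and counted for phosphate incorporated into substrate.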

Assay [6] concerns HCT-116. Description: Cytotoxicity against human HCT116 cells assessed as cell survival at 10 ug/ml after 48 hrs by sulforhodamine B method relative to control. The class given is functional. The method in brief:
as §1

≈ marks a conversion by molar mass, not a printed value.

In general, IC50 refers to the concentration needed to halve the response being measured. Regarding `O=S(=O)(c1ccccc1)c1cnc2nc3ccccc3n2c1-c1ccccc1`, the IC50 in assay [1] was over 25 µg/mL; in assay [5], “Not Active”. Moreover, the Ratio in assay [2] was determined as 0.845; in assay [3] it was 0.885; in assay [4], 0.984; in assay [6], 0.82.
Take `Cc1ccc(-c2c(S(=O)(=O)c3ccccc3)cnc3cc(-c4ccc(Cl)cc4)nn23)cc1`: the values for the IC50 in assay [1] and in assay [5] were 9.3 µg/mL (≈ 20.2 µM) and “Not Active”, respectively. Moreover, the Ratio in assay [2] was 0.382; in assay [3], 0.665; in assay [4], 1; in assay [6], 0.333.
As to `O=S(=O)(c1ccccc1)c1cnc2ncnn2c1-c1ccc(Cl)cc1`, the figures for the IC50 in assay [1] and in assay [5] (read-out: IC50) were 2.15 µg/mL (≈ 5.8 µM) and 9240 nM, respectively. The Ratio is 0.316 in assay [2], 0.377 in assay [3], 0.786 in assay [4] and 0.243 in assay [6].
As to `COc1ccc(-c2cc3ncc(S(=O)(=O)c4ccccc4)c(-c4ccccc4)n3n2)cc1`, the concentration for half-maximal inhibition (IC50) turned out to be 1.28 µg/mL (≈ 2.9 µM) in assay [1] and 25 nM in assay [5] (read-out: IC50). The Ratio in assay [2] was 0.288; in assay [3], 0.436; in assay [4] it was 0.516; in assay [6], 0.217.
Consider `Cc1ccc(-c2c(S(=O)(=O)c3ccccc3)cnc3cc(-c4ccccc4)nn23)cc1`, for which the IC50 is 18 µg/mL (≈ 42.3 µM) in assay [1] and “Not Active” in assay [5]. The Ratio in assay [2] is on record as 0.701; in assay [3] it was 0.745; in assay [4] it was 1; in assay [6] it was 0.253.
As for `O=S(=O)(c1ccccc1)c1cnc2cc(-c3ccc(Cl)cc3)nn2c1-c1ccccc1`, the figures for the 50% inhibitory concentration (IC50) in assay [1] and in assay [5] (read-out: IC50) were 1.64 µg/mL (≈ 3.68 µM) and 120 nM, respectively. Also, the Ratio in assay [2] stood at 0.42; in assay [3], 0.508; in assay [4] it was 0.56; in assay [6], 0.42.
With `O=S(=O)(c1ccccc1)c1cnc2cc(-c3ccccc3)nn2c1-c1ccccc1`, the IC50 amounted to 1.27 µg/mL (≈ 3.09 µM) in assay [1] and 51 nM in assay [5] (read-out: IC50). Moreover, the Ratio in assay [2] is listed as 0.43; in assay [3], 0.455; in assay [4] it was 0.683; in assay [6] it was 0.377.
Take `Cc1ccc(-c2c(S(=O)(=O)c3ccccc3)cnc3c(Br)c(-c4ccccc4)nn23)cc1`: the IC50 is 14 µg/mL (≈ 27.8 µM) in assay [1] and “Not Active” in assay [5]. The Ratio is 0.53 in assay [2], 0.701 in assay [3], 1 in assay [4] and 0.309 in assay [6].
For `COc1cccc2c1C(=O)c1c(O)c3c(c(O)c1C2=O)C[C@@](O)(C(=O)CO)C[C@@H]3O[C@H]1C[C@H](N)[C@H](O)[C@H](C)O1` [DOXORUBICIN], the IC50 in assay [1] worked out at 1.3 µg/mL (≈ 2.39 µM); in assay [5] (read-out: IC50), 40 nM. Moreover, the Ratio in assay [2] came to 0.42; in assay [3] it was 0.439; in assay [4], 0.523; in assay [6], 0.291.
For the compound `Cc1ccc(-c2cc3ncc(S(=O)(=O)c4ccccc4)c(-c4ccc(C)cc4)n3n2)cc1`, the IC50 is 10.5 µg/mL (≈ 23.9 µM) in assay [1] and “Not Active” in assay [5]. For the same compound, the Ratio is listed as 0.408 in assay [2], 0.764 in assay [3], 1 in assay [4] and 0.246 in assay [6].
As for `Cc1nn2c(-c3ccccc3)c(S(=O)(=O)c3ccccc3)cnc2c1Br`, the concentration for half-maximal inhibition (IC50) in assay [1] is 2.21 µg/mL (≈ 5.16 µM); in assay [5], “Not Active”. For the same compound, the Ratio in assay [2] was 0.253; in assay [3] it was 0.373; in assay [4], 0.529; in assay [6] it was 0.183.
As for `COc1ccc(-c2cc3ncc(S(=O)(=O)c4ccccc4)c(-c4ccc(Cl)cc4)n3n2)cc1`, the results for the IC50 in assay [1] and in assay [5] were over 25 µg/mL and “Not Active”, respectively. The Ratio in assay [2] stood at 0.778; in assay [3] it was 0.794; in assay [4], 0.824; in assay [6], 0.744.
Regarding `O=S(=O)(c1ccccc1)c1cnc2c(Br)c(-c3ccccc3)nn2c1-c1ccccc1`, the IC50 in assay [1] was 1.34 µg/mL (≈ 2.73 µM); in assay [5] (read-out: IC50), 39 nM. Further, the Ratio in assay [2] was determined as 0.271; in assay [3], 0.42; in assay [4], 0.629; in assay [6], 0.24.
In the case of `O=S(=O)(c1ccccc1)c1cnc2ncnn2c1-c1ccccc1`, the figures for the 50% inhibitory concentration (IC50) in assay [1] and in assay [5] (read-out: IC50) were 1.97 µg/mL (≈ 5.86 µM) and 104 nM, respectively. Further, the Ratio in assay [2] was found to be 0.294; in assay [3], 0.302; in assay [4], 0.689; in assay [6] it was 0.256.
Turning to `O=S(=O)(c1ccccc1)c1cnc2nc3ccccc3n2c1-c1ccc(Br)cc1`, the IC50 is 16.3 µg/mL (≈ 35.1 µM) in assay [1] and “Not Active” in assay [5]. Moreover, the Ratio in assay [2] stood at 0.624; in assay [3], 0.748; in assay [4] it was 1; in assay [6] it was 0.209.
For the compound `Cc1cc2ncc(S(=O)(=O)c3ccccc3)c(-c3ccccc3)n2n1`, the IC50 in assay [1] was over 25 µg/mL; in assay [5] (read-out: IC50), 101 nM. Further, the Ratio in assay [2] turned out to be 0.671; in assay [3] it was 0.698; in assay [4], 0.774; in assay [6], 0.597.
As for `O=S(=O)(c1ccccc1)c1cnc2cc(-c3ccccc3)nn2c1-c1ccc(Cl)cc1`, the IC50 in assay [1] is over 25 µg/mL; in assay [5] it was “Not Active”. The Ratio is given as 0.894 in assay [2], 0.953 in assay [3], 0.987 in assay [4] and 0.797 in assay [6].
For `O=S(=O)(c1ccccc1)c1cnc2nc3ccccc3n2c1-c1ccc(Cl)cc1`, the figures for the half-inhibitory concentration (IC50) in assay [1] and in assay [5] were over 25 µg/mL and “Not Active”, respectively. Besides, the Ratio was found to be 0.889 in assay [2], 0.905 in assay [3], 0.95 in assay [4] and 0.79 in assay [6].
